Source: ChEMBL document CHEMBL4616716, “ONO-8430506: A Novel Autotaxin Inhibitor That Enhances the Antitumor Effect of Paclitaxel in a Breast Cancer Model” (ACS Med Chem Lett, 2020)
One block for each molecule: values may come before it.

What was measured:
Autotaxin [1] = molecular target: T1, Autotaxin (Homo sapiens, UniProt Q13822); experiment: Inhibition of recombinant human ATX assessed as reduction in choline release using LPC(16:0) as substrate incubated for 15 hrs
In short: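 Recombinant human ATX with 16:0 LPC as substrate. Single-point inhibition was tested at 30 μM, and IC50 values were determined.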

[2] = Protein binding in rat plasma measured after 4 hrs by LC-MS/MS analysis; format: ADME, cell-free; conditions: read-out: PPB (converted)
Autotaxin [3] = molecular target: T1, Autotaxin; experiment: Inhibition of LysoPLD activity of ATX in human plasma assessed as reduction in choline release using LPC(16:0) as substrate incubated for 15 hrs; format: cell-free
In short: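 LysoPLD activity in human plasma with 16:0 LPC as substrate; IC50 determined.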

[4] = AUC in Sprague-Dawley rat at 0.5 mg/kg, po administered as single cassette dosing by LC-MS/MS analysis; format: ADME, organism-based; conditions: in vivo
In short: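 Rat cassette dosing, 0.5 mg/kg oral; plasma AUC reported.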

[5] = Protein binding in human plasma measured after 4 hrs by LC-MS/MS analysis; format: ADME, cell-free; conditions: read-out: PPB (converted)
[6] = Metabolic stability in human hepatocytes assessed as parent compound remaining at 1 uM measured after 2 hrs by LC-MS/MS analysis; format: ADME, cell-based, Hepatocyte; conditions: read-out: Stability
In short: (§1)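 Human and rat hepatocyte incubation; percent parent remaining after 2 h.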

[7] = Metabolic stability in rat hepatocytes assessed as parent compound remaining at 1 uM measured after 2 hrs by LC-MS/MS analysis; format: ADME, cell-based, Hepatocyte; conditions: read-out: Stability; in short: as §1
[8] = Plasma clearance in Sprague-Dawley rat at 1 mg/kg, iv by LC-MS/MS analysis; format: ADME, organism-based
In short: (§2)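 Single-dose rat PK, 1 mg/kg iv and 3 mg/kg po, n = 3. Plasma clearance was taken from the iv dose. Bioavailability was calculated from the iv and oral doses.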

[9] = Oral bioavailability in Sprague-Dawley rat at 3 mg/kg by LC-MS/MS analysis; format: ADME, organism-based; conditions: in vivo; in short: as §2
[10] = Octanol/phosphate buffer partition coefficient, LogD of compound at pH 7.4 mixed for 1 hr using benchtop-rotator followed by further incubation for 1 hr by ESI-LC-MS/MS analysis; format: physicochemical
[11] = Drug metabolism in monkey hepatocytes assessed as compound isomerization by measuring conversion ratio at 1 uM incubated for 2 hrs by LC-MS/MS analysis; format: ADME, cell-based, Macaca mulatta, Hepatocyte; conditions: rhesus monkey, read-out: Drug metabolism
In short: (§3)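 Hepatocytes from human, rat, dog and monkey were incubated with the trans isomer. The conversion ratio is the cis isomer concentration over the sum of cis and trans, 2 h after the start of incubation.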

[12] = Drug metabolism in rat hepatocytes assessed as compound isomerization by measuring conversion ratio at 1 uM incubated for 2 hrs by LC-MS/MS analysis; format: ADME, cell-based, Hepatocyte; conditions: read-out: Drug metabolism; in short: as §3
[13] = Drug metabolism in human hepatocytes assessed as compound isomerization by measuring conversion ratio at 1 uM incubated for 2 hrs by LC-MS/MS analysis; format: ADME, cell-based, Hepatocyte; conditions: read-out: Drug metabolism; in short: as §3
[14] = Drug metabolism in dog hepatocytes assessed as compound isomerization by measuring conversion ratio at 1 uM incubated for 2 hrs by LC-MS/MS analysis; format: ADME, cell-based, Canis lupus familiaris, Hepatocyte; conditions: read-out: Drug metabolism; in short: as §3
[15] = Half life in Beagle dog at 1 mg/kg, po administered as single dose by LC-MS/MS analysis; format: ADME, organism-based, Canis lupus familiaris; conditions: in vivo
[16] = Clearance in Sprague-Dawley rat at 0.3 mg/kg, iv administered as single dose by LC-MS/MS analysis; format: ADME, organism-based; conditions: in vivo
[17] = Half life in cynomolgus monkey at 0.3 mg/kg, iv administered as single dose by LC-MS/MS analysis; format: ADME, organism-based, Macaca fascicularis; conditions: in vivo
[18] = Oral bioavailability in cynomolgus monkey at 1 mg/kg administered as single dose by LC-MS/MS analysis; format: ADME, organism-based, Macaca fascicularis; conditions: in vivo
[19] = Volume of distribution at steady state in Beagle dog at 0.3 mg/kg, iv administered as single dose by LC-MS/MS analysis; format: ADME, organism-based, Canis lupus familiaris; conditions: in vivo, read-out: Vdss
[20] = Oral bioavailability in Sprague-Dawley rat at […] administered as single dose by LC-MS/MS analysis; format: ADME, organism-based; conditions: in vivo; in short: as §2
[21] = Cmax in Sprague-Dawley rat at 1 mg/kg, po administered as single dose by LC-MS/MS analysis; format: ADME, organism-based; parameters: dose 1 mg/kg, route oral; conditions: in vivo
[22] = Half life in Sprague-Dawley rat at 1 mg/kg, po administered as single dose by LC-MS/MS analysis; format: ADME, organism-based; conditions: in vivo
[23] = Volume of distribution at steady state in cynomolgus monkey at 0.3 mg/kg, iv administered as single dose by LC-MS/MS analysis; format: ADME, organism-based, Macaca fascicularis; conditions: in vivo, read-out: Vdss
[24] = Cmax in Beagle dog at 1 mg/kg, po administered as single dose by LC-MS/MS analysis; format: ADME, organism-based, Canis lupus familiaris; parameters: dose 1 mg/kg, route oral; conditions: in vivo
Autotaxin [25] = molecular target: T1, Autotaxin; experiment: In vivo inhibition of lysoPLD activity of ATX in SCID mouse plasma xenografted with human MDA-MB-231 cells at 100 mg/kg, po administered twice daily for 32 days in combination with paclitaxel at 20 mg/kg, ip three times weekly for 5 weeks and measured at 18 hrs post-last dose relative to control; format: functional, organism-based
[26] = Clearance in cynomolgus monkey at 0.3 mg/kg, iv administered as single dose by LC-MS/MS analysis; format: ADME, organism-based, Macaca fascicularis; conditions: in vivo
[27] = Half life in Beagle dog at 0.3 mg/kg, iv administered as single dose by LC-MS/MS analysis; format: ADME, organism-based, Canis lupus familiaris; conditions: in vivo
[28] = Volume of distribution at steady state in Sprague-Dawley rat at 0.3 mg/kg, iv administered as single dose by LC-MS/MS analysis; format: ADME, organism-based; conditions: in vivo, read-out: Vdss
[29] = Cmax in SCID mouse at 1 mg/kg, po administered as single dose by LC-MS/MS analysis; format: ADME, organism-based; parameters: dose 1 mg/kg, route oral; conditions: in vivo
[30] = Half life in SCID mouse at 1 mg/kg, po administered as single dose by LC-MS/MS analysis; format: ADME, organism-based; conditions: in vivo
MDA-MB-231 [31] = experiment: Antitumor activity against human MDA-MB-231 cells xenografted in SCID mouse assessed as tumor growth inhibition at 100 mg/kg, po administered twice daily for 32 days and […] relative to control; format: functional; conditions: MDA-MB-231, po, read-out: TGI
In short: (§4)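 MDA-MB-231 human breast tumour-bearing mice dosed orally at 30 or 100 mg/kg twice daily for 32 days. Where combined, paclitaxel was given at 20 mg/kg ip three times weekly for 5 weeks. Tumour volume was followed and reported at day 32. Tumour growth inhibition was taken from median tumour volume versus vehicle. Groups of n = 8–9 were compared by Student t test.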

MDA-MB-231 [32] = experiment: (§5) Potentiation of paclitaxel-induced antitumor activity against human MDA-MB-231 cells xenografted in SCID mouse assessed as tumor growth inhibition at 100 mg/kg, po administered twice daily for 32 days in combination with paclitaxel at 20 mg/kg, ip three times weekly for 5 weeks and […] (reference value: 81.5%); format: functional; in short: as §4
[33] = Cmax in cynomolgus monkey at 1 mg/kg, po administered as single dose by LC-MS/MS analysis; format: ADME, organism-based, Macaca fascicularis; parameters: dose 1 mg/kg, route oral; conditions: in vivo
[34] = Clearance in Beagle dog at 0.3 mg/kg, iv administered as single dose by LC-MS/MS analysis; format: ADME, organism-based, Canis lupus familiaris; conditions: in vivo
MDA-MB-231 [35] = experiment: as §5, with “30” for “100”, “and measured on” for “and”; format: functional; in short: as §4
[36] = Oral bioavailability in Beagle dog at 1 mg/kg administered as single dose by LC-MS/MS analysis; format: ADME, organism-based, Canis lupus familiaris; conditions: in vivo
[37] = Half life in Sprague-Dawley rat at 0.3 mg/kg, iv administered as single dose by LC-MS/MS analysis; format: ADME, organism-based; conditions: in vivo
Autotaxin [38] = molecular target: T1, Autotaxin; experiment: In vivo inhibition of lysoPLD activity of ATX in SCID mouse plasma xenografted with human MDA-MB-231 cells at 30 mg/kg, po administered twice daily for 32 days in combination with paclitaxel at 20 mg/kg, ip three times weekly for 5 weeks and measured at 18 hrs post-last dose relative to control; format: functional, organism-based

Compound: O=C(C[C@H]1CC[C@H](C(=O)O)CC1)N1CCc2c(n(Cc3ccc(F)cc3F)c3ncccc23)C1
metabolised at 2 h, 1 µM [11]: 21.4%
metabolised at 2 h, 1 µM [12]: 14.4%
fraction unbound at 4 h [2]: 0.021
metabolised at 2 h, 1 µM [13]: 29.8%
metabolised at 2 h, 1 µM [14]: 9%
IC50 (Autotaxin [3]): 7.3 nM
fraction unbound at 4 h [5]: 0.016
logD at 1 h [10]: 1.15

Compound: O=C(CC12CCC(C(=O)O)(CC1)CC2)N1CCc2c(n(Cc3ccc(F)cc3F)c3ncccc23)C1
IC50 (Autotaxin [1]): 9 nM
fraction unbound at 4 h [2]: 0.043
IC50 (Autotaxin [3]): 8.1 nM
AUC [4]: 472 ng·h/mL
fraction unbound at 4 h [5]: 0.009

Compound: O=C(C[C@H]1CC[C@@H](C(=O)O)CC1)N1CCc2c(n(Cc3ccc(F)cc3F)c3ncccc23)C1
IC50 (Autotaxin [1]): 19 nM
IC50 (Autotaxin [3]): 16 nM
fraction unbound at 4 h [5]: 0.006
logD at 1 h [10]: 1.36

Compound: O=C(O)CCCCC(=O)N1CCc2c(n(Cc3ccccc3)c3ncccc23)C1
IC50 (Autotaxin [1]): 240 nM

Compound: O=C(O)c1cccc(CC(=O)N2CCc3c(n(Cc4cccc(F)c4)c4ncccc34)C2)c1
IC50 (Autotaxin [1]): 100 nM
fraction unbound at 4 h [5]: 0.011

Now from value to molecule, other results behind:

IC50 (Autotaxin [1]): 11 nM
fraction unbound at 4 h [2]: 0.061
IC50 (Autotaxin [3]): 7.9 nM
AUC [4]: 500 ng·h/mL
fraction unbound at 4 h [5]: 0.008
Compound: O=C(CC12CCC(C(=O)O)(CC1)C2)N1CCc2c(n(Cc3ccc(F)cc3F)c3ncccc23)C1

IC50 (Autotaxin [1]): 5400 nM
Compound: O=C(O)CCC(=O)N1CCc2c(n(Cc3ccccc3)c3ncccc23)C1

IC50 (Autotaxin [1]): 50 nM
remaining at 2 h, 1 µM [6]: 29%
remaining at 2 h, 1 µM [7]: 10%
clearance [8]: 7.5 mL/min/kg
bioavailability [9]: 30%
logD at 1 h [10]: 0.51
Compound: O=C(O)CCCCC(=O)N1CCc2c(n(Cc3cccc(F)c3)c3ncccc23)C1

half-life [15]: 5.9 h
clearance [16]: 8.2 mL/min/kg
half-life [17]: 7.9 h
bioavailability [18]: 30.8%
IC50 (Autotaxin [1]): 10 nM
Vd [19]: 1.86 L/kg
bioavailability [20]: 51.6%
Cmax [21]: 261 ng/mL
half-life [22]: 2.5 h
fraction unbound at 4 h [2]: 0.049
Vd [23]: 2.27 L/kg
Cmax [24]: 1670 ng/mL
inhibition (Autotaxin [25]): 99.3%
clearance [26]: 5.8 mL/min/kg
half-life [27]: 8.9 h
Vd [28]: 1.47 L/kg
IC50 (Autotaxin [3]): 5.5 nM
AUC [4]: 842 ng·h/mL
Cmax [29]: 124 ng/mL
half-life [30]: 5.4 h
Cmax [33]: 63 ng/mL
fraction unbound at 4 h [5]: 0.01
clearance [34]: 4.7 mL/min/kg
bioavailability [36]: 71.1%
half-life [37]: 3.4 h
inhibition (Autotaxin [38]): 97.1%
Compound: O=C(CC12CCC(C(=O)O)(CC1)C2)N1CCc2c(n(Cc3ccc(F)cc3)c3ncccc23)C1
inhibition in vivo at 100 mg/kg (MDA-MB-231 [31]): 14.7%
TGI (MDA-MB-231 [32]): 95.5%
TGI (MDA-MB-231 [35]): 91.2%
